Values after ≈ are worked out from the molar mass of the structure shown. Active and inactive are the calls of the source. The rule behind the calls is not given here. Positions of bridges follow the written chain, without caps; N, C: chain ends. Non-standard residues stand in square brackets, D forms with d. Residues, ends and D or L forms follow the SMILES beside them. *: point of attachment. X1 = CC[C@H](C)CCCCC(=O)*; Dab = NCC[C@H](N)C(=O)O
Tests used:
[1] = tested on: Enterococcus faecalis; assay: Antibacterial activity against Enterococcus faecalis ATCC 29212 assessed as inhibition of bacterial growth measured after 16 hrs by agar plate dilution method; type: functional
[2] = tested on: Staphylococcus aureus; assay: Antibacterial activity against Staphylococcus aureus ATCC 29213 assessed as inhibition of bacterial growth measured after 16 hrs by agar plate dilution method; type: functional
Summary of the method: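 MIC determined by plate dilution against the reference strain; values from at least two independent experiments.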

[3] = tested on: Staphylococcus aureus; assay: Antibacterial activity against methicillin sensitive Staphylococcus aureus assessed as inhibition of bacterial growth measured after 16 hrs by agar plate dilution method; type: functional
Summary of the method: (§1)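 Clinical MSSA and MRSA strains isolated from local hospitals; MIC determined by plate dilution; data from at least two independent experiments.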

[4] = tested on: Staphylococcus aureus; assay: Antibacterial activity against methicillin resistant Staphylococcus aureus assessed as inhibition of bacterial growth measured after 16 hrs by agar plate dilution method; type: functional; summary of the method: as §1
[5] = tested on: Escherichia coli; assay: Antibacterial activity against Escherichia coli harboring delta tolC mutant assessed as inhibition of bacterial growth measured after 16 hrs by agar plate dilution method; type: functional
[6] = tested on: Staphylococcus aureus; assay: Inhibition of Staphylococcus aureus FabH A81V/A111T mutant assessed as bacterial growth inhibition measured after 18 hrs by resazurin dye based broth dilution assay
Summary of the method: (§2)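 S. aureus strains carrying point mutations in the FabH active site; MIC determined by broth dilution; data from at least two independent experiments.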

[7] = tested on: Staphylococcus aureus; assay: Inhibition of Staphylococcus aureus FabH A81V mutant assessed as bacterial growth inhibition measured after 18 hrs by resazurin dye based broth dilution assay; summary of the method: as §2
[8] = tested on: Staphylococcus aureus; assay: Antibacterial activity against methicillin resistant Staphylococcus aureus assessed as inhibition of bacterial growth measured after 18 hrs in presence of 10% human serum by resazurin dye based broth dilution assay; type: functional
[9] = target: T1, 3-oxoacyl-[acyl-carrier-protein] synthase 2 (Staphylococcus aureus) (UniProt Q5TKS0); assay: Binding affinity to His6-tagged Staphylococcus aureus FabF expressed in Escherichia coli BL21 (DE3) assessed as decrease in melting temperature at 10 uM by SYPRO orange based differential scanning fluorimetry
T1 sequence (whole entry): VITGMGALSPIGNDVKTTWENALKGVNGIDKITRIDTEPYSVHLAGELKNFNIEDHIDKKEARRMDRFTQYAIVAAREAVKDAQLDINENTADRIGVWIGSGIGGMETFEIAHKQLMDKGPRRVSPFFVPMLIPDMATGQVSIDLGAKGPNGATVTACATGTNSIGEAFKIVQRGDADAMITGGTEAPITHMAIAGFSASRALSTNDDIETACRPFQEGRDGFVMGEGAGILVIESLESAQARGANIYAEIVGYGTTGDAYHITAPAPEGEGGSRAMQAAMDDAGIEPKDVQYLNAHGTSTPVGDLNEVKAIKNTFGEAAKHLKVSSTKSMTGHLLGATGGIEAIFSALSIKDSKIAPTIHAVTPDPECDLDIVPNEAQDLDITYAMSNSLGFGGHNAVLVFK
Summary of the method: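 S. aureus FabF melting curves were measured by DSF in 20 mM HEPES, 180 mM NaCl, pH 7.5, a buffer selected by screening seven buffers. ΔTm was derived from the melting-temperature shift caused by ligand; n = 4.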

[10] = tested on: Escherichia coli; assay: Binding affinity to His6-tagged Escherichia coli FabH expressed in Escherichia coli BL21 (DE3) assessed as decrease in melting temperature at 10 uM by SYPRO orange based differential scanning fluorimetry
Summary of the method: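 Purified E. coli FabH melting curves were recorded with and without ligand by thermal-shift fluorometry in 1.0 M Tris-HCl, pH 6.8, a buffer chosen from seven screened. ΔTm was taken from the Tm shift; n = 4.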

[11] = Binding affinity to His6-tagged Escherichia coli FabF C163Q mutant expressed in Escherichia coli BL21 (DE3) assessed as binding constant measured after 200 sec by isothermal titration calorimetry
Summary of the method: (§3)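 Ligands were dissolved in PBS (10 mM, pH 7.4) and titrated into E. coli FabF(C163Q) in the same buffer. Protein was at 12 or 14 μM and ligand at 250 μM. Thermodynamic parameters (ΔH, ΔS, ΔG, Kd, n) were calculated from the heat of binding. Runs were done at least three times; one representative run was used.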

[12] = tested on: Escherichia coli; assay: Binding affinity to His6-tagged Escherichia coli FabF C163Q mutant expressed in Escherichia coli BL21 (DE3) assessed as stoichiometry ratio measured after 200 sec by isothermal titration calorimetry; summary of the method: as §3
[13] = tested on: Escherichia coli; assay: Binding affinity to His6-tagged Escherichia coli FabF C163Q mutant expressed in Escherichia coli BL21 (DE3) assessed as change in enthalpy measured after 200 sec by isothermal titration calorimetry; summary of the method: as §3
[14] = tested on: Escherichia coli; assay: Binding affinity to His6-tagged Escherichia coli FabF C163Q mutant expressed in Escherichia coli BL21 (DE3) assessed as change in entropy measured after 200 sec by isothermal titration calorimetry; summary of the method: as §3
[15] = tested on: Escherichia coli; assay: Binding affinity to His6-tagged Escherichia coli FabF C163Q mutant expressed in Escherichia coli BL21 (DE3) assessed Gibbs free energy change measured after 200 sec by isothermal titration calorimetry; summary of the method: as §3
[16] = tested on: Staphylococcus aureus; assay: Antibacterial activity against methicillin resistant Staphylococcus aureus infected in C57BL/6J mouse model of peritonitis assessed as mouse survival when infected with 2.5x10^7 CFU bacteria at 10 mg/kg, ip administered at 1 and 5 hrs post infection; type: functional, organism-based
Summary of the method: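 Female C57BL/6J mice given a higher intraperitoneal MRSA inoculum of 2.5 × 10^7 CFU; intraperitoneal treatment at 1 and 5 h post-infection; survival recorded.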

SMILES | MIC [1] [µg/mL] | MIC [2] [µg/mL] | MIC [3] [µg/mL] | MIC [4] [µg/mL] | MIC [5] [µg/mL] | MIC [6] [µg/mL] | MIC [7] [µg/mL] | MIC [8] [µg/mL] | Activity [9] | Activity [10] | Kd [11] [nM] | Ratio [12] | deltaH [13] [kcal/mol] | -TdeltaS [14] [kcal/mol] | deltaG [15] [kcal/mol] | Activity [16]
CC(=O)NC[C@H]1CN(c2ccc(N3CCOCC3)c(F)c2)C(=O)O1 [LINEZOLID] | 0.5 (≈ 1.48 µM) | 0.5 (≈ 1.48 µM) | 0.5 (≈ 1.48 µM) | 0.5 (≈ 1.48 µM) | – | – | – | – | – | – | – | – | – | – | – | –
CC[C@H](C)CCCCC(=O)N[C@@H](CCN)C(=O)N[C@H](C(=O)N[C@@H](CCN)C(=O)N[C@H]1CCNC(=O)[C@H]([C@@H](C)O)NC(=O)[C@H](CCN)NC(=O)[C@H](CCN)NC(=O)[C@H](CC(C)C)NC(=O)[C@@H](Cc2ccccc2)NC(=O)[C@H](CCN)NC1=O)[C@@H](C)O (X1-[Dab]T[Dab][Dab][Dab][dF]L[Dab][Dab]T; lactam 4-C) | – | – | – | – | 4 (≈ 3.32 µM) | – | – | – | – | – | – | – | – | – | – | –
C=C1C[C@@]23CCC1C[C@H]2[C@](C)(CCC(=O)Nc1c(O)ccc(C(=O)O)c1O)C(=O)[C@@H]1O[C@@H]13 (single isomer, unassigned) | 2 (≈ 4.53 µM) | 8 (≈ 18.1 µM) | 4 (≈ 9.06 µM) | 4 (≈ 9.06 µM) | 4 (≈ 9.06 µM) | > 32 | > 32 | 16 | Active | Active | 102 | 1.17 | -1.66 | -7.59 | -9.25 | –
C=C1C[C@]23C=C(Sc4ccc(C)cc4)C(=O)[C@@](C)(CCC(=O)Nc4c(O)ccc(C(=O)O)c4O)[C@@H]2CC1CC3 (single isomer, unassigned) | 2 (≈ 3.65 µM) | 4 (≈ 7.3 µM) | 2 (≈ 3.65 µM) | 1 (≈ 1.83 µM) | > 32 | 16 (≈ 29.2 µM) | 16 (≈ 29.2 µM) | > 32 | Active | Active | – | – | – | – | – | –
CC1(C)S[C@@H]2[C@H](NC(=O)[C@H](N)c3ccccc3)C(=O)N2[C@H]1C(=O)O | – | – | – | – | – | 32 (≈ 91.6 µM) | 16 (≈ 45.8 µM) | – | – | – | – | – | – | – | – | –
C=C1C[C@]23C=C(Sc4ncccn4)C(=O)[C@@](C)(CCC(=O)Nc4c(O)ccc(C(=O)O)c4O)[C@@H]2CC1CC3 (single isomer, unassigned) | – | 16 (≈ 29.9 µM) | 8 (≈ 14.9 µM) | 8 (≈ 14.9 µM) | – | – | – | – | Active | Active | – | – | – | – | – | –
C=C1C[C@]23C=C(Sc4ccoc4C)C(=O)[C@@](C)(CCC(=O)Nc4c(O)ccc(C(=O)O)c4O)[C@@H]2CC1CC3 (single isomer, unassigned) | 2 (≈ 3.72 µM) | 2 (≈ 3.72 µM) | 1 (≈ 1.86 µM) | 1 (≈ 1.86 µM) | > 32 | 8 (≈ 14.9 µM) | 8 (≈ 14.9 µM) | 16 | Active | Active | – | – | – | – | – | inactive
C=C1C[C@]23C=C(Sc4cccs4)C(=O)[C@@](C)(CCC(=O)Nc4c(O)ccc(C(=O)O)c4O)[C@@H]2CC1CC3 (single isomer, unassigned) | – | 2 (≈ 3.71 µM) | 2 (≈ 3.71 µM) | 2 (≈ 3.71 µM) | – | – | – | – | Active | Active | – | – | – | – | – | –
C=C1C[C@]23C=C(SCCC)C(=O)[C@@](C)(CCC(=O)Nc4c(O)ccc(C(=O)O)c4O)[C@@H]2CC1CC3 (single isomer, unassigned) | – | 8 (≈ 16 µM) | 4 (≈ 8.01 µM) | 4 (≈ 8.01 µM) | – | – | – | – | Active | Active | – | – | – | – | – | –

— ChEMBL document CHEMBL4765495, “Semisynthesis and Biological Evaluation of Platencin Thioether Derivatives: Dual FabF and FabH Inhibitors against MRSA” (ACS Med Chem Lett, 2021)
